# Assay results of several laboratories.
# Compare with care: the assays were run in different laboratories.
# Tumor necrosis factor receptor superfamily member 9: Tumor necrosis factor receptor superfamily member 9 (Homo sapiens, UniProt Q07011)
# CYP2D6: Cytochrome P450 2D6 (CYP2D6, Homo sapiens, UniProt P10635)
# gag-pol integrase: Gag-Pol polyprotein, integrase (gag-pol, Human immunodeficiency virus 1, UniProt P12497)
# PPARA: Peroxisome proliferator-activated receptor alpha (PPARA, Homo sapiens, UniProt Q07869)
SMILES,target,test,test system,setting,quantity,value
CCCC[C@@H]1NC(=O)[C@H](Cc2ccc(O)cc2)NC(=O)[C@@H]2CCCN2C(=O)[C@H](CC(=O)O)NC(=O)[C@H](C)NC(=O)[C@H](Cc2ccccc2)NC(=O)[C@@H]2CSCCC(=O)N3CN(CN(C3)C(=O)CCSC[C@@H](C(=O)N[C@@H](C)C(N)=O)NC1=O)C(=O)CCSC[C@H](NC(C)=O)C(=O)N[C@@H](CC(C)(C)C)C(=O)N1CCC[C@H]1C(=O)N[C@@H](CCC(=O)O)C(=O)N[C@H](CCCCNC(=O)CCc1cn(CCOCCOCCOCCOCCOCCC(=O)NCCCC[C@H]3NC(=O)[C@H](Cc4cccc5ccccc45)NC(=O)[C@@H]4CCCN4C(=O)CCSCCC(=O)N4CN5CN(C4)C(=O)CCSC[C@H](NC3=O)C(=O)N[C@@H](CCSC)C(=O)N[C@@H](CCCCNC(=N)N)C(=O)N[C@@H](CC(=O)O)C(=O)N[C@@H](Cc3c[nH]c4ccccc34)C(=O)N[C@@H](CO)C(=O)N[C@@H]([C@@H](C)O)C(=O)N3CCC[C@H]3C(=O)N3C[C@H](O)C[C@H]3C(=O)N[C@@H](Cc3c[nH]c4ccccc34)C(=O)N[C@H](C(N)=O)CSCCC5=O)nn1)C(=O)N1CCC[C@H]1C(=O)N[C@@H](Cc1ccc(O)cc1)C(=O)N2,Tumor necrosis factor receptor superfamily member 9,"binding, SPR",,,Kd,3.2 nM
CC(C)C[C@H](NC(=O)[C@H](CCCCN)NC(=O)[C@@H]1CCCN1C(=O)[C@@H](N)CCCNC(=N)N)C(=O)N[C@@H](CCCCN)C(=O)O,"Alpha-1B adrenergic receptor (ADRA1B, Homo sapiens, UniProt P35368)","cell-free assay, radioligand",,,Ki,2900 nM
[Cd+2],"Protein phosphatase 1A (PPM1A, Homo sapiens, UniProt P35813, D38A)","enzyme activity, inhibitor, absorbance",,pH 8,Ki,390 nM
CCCC[C@@H]1NC(=O)[C@H](Cc2ccc(O)cc2)NC(=O)[C@@H]2CCCN2C(=O)[C@H](CC(=O)O)NC(=O)[C@H](C)NC(=O)[C@H](Cc2ccccc2)NC(=O)[C@@H]2CSCCC(=O)N3CN(CN(C3)C(=O)CCSC[C@H](NC(C)=O)C(=O)N[C@@H](CC(C)(C)C)C(=O)N[C@@H](CCC(=O)O)C(=O)N[C@@H](CCC(=O)O)C(=O)N[C@H](CCCCNC(=O)CCc3cn(CCOCCOCCOCCOCCOCCC(=O)N[C@H]4CSCCC(=O)N5CN6CN(C5)C(=O)CCSC[C@H](NC(=O)[C@@H](CC(=O)O)NC(=O)[C@H](Cc5cccc7ccccc57)NC(=O)[C@@H]5CCCN5C4=O)C(=O)N[C@@H](CCSC)C(=O)N[C@@H](CCCCNC(=N)N)C(=O)N[C@@H](CC(=O)O)C(=O)N[C@@H](Cc4c[nH]c5ccccc45)C(=O)N[C@@H](CO)C(=O)N[C@@H]([C@@H](C)O)C(=O)N4CCC[C@H]4C(=O)N4C[C@H](O)C[C@H]4C(=O)N[C@@H](Cc4c[nH]c5ccccc45)C(=O)N[C@H](C(N)=O)CSCCC6=O)nn3)C(=O)N3CCC[C@H]3C(=O)N[C@@H](Cc3ccc(O)cc3)C(=O)N2)C(=O)CCSC[C@@H](C(N)=O)NC1=O,Tumor necrosis factor receptor superfamily member 9,"binding, SPR",,,Kd,9.6 nM
Cc1c(Cc2ccc(C(F)(F)F)nc2)c[nH]c1C(=O)NC(C)c1cn[nH]c1 (stereo not shown),CYP2D6,"enzyme activity, inhibitor","human, liver microsomes",,IC50,750 nM
O=C(O)[C@H](Cc1ccc2ccccc2c1)NC(=O)C1(c2ccc(F)cc2)CCN(CCC(F)(F)F)CC1,gag-pol integrase,"enzyme activity, inhibitor, TR-FRET",,,IC50,206000 nM
c1ccc(-c2ncc(CN3CCN(c4ncccn4)CC3)[nH]2)cc1,"D(2) dopamine receptor (Drd2, Rattus norvegicus, UniProt P61169)","ligand displacement, radioligand",,cell membranes,Ki,817 nM
CCCC[C@@H]1NC(=O)[C@H](Cc2ccc(O)cc2)NC(=O)[C@@H]2CCCN2C(=O)[C@H](CC(=O)O)NC(=O)[C@H](C)NC(=O)[C@H](Cc2ccccc2)NC(=O)[C@@H]2CSCCC(=O)N3CN(CN(C3)C(=O)CCSC[C@H](NC(C)=O)C(=O)N[C@@H](CC(C)(C)C)C(=O)N3CCC[C@H]3C(=O)N[C@@H](CCC(=O)O)C(=O)N[C@H](CCCCNC(=O)CCc3cn(CCOCCOCCOCCOCCOCCC(=O)N[C@H]4CSCCC(=O)N5CN6CN(C5)C(=O)CCSC[C@H](NC(=O)[C@@H](CC(=O)O)NC(=O)[C@H](Cc5cccc7ccccc57)NC(=O)[C@@H]5CCCN5C4=O)C(=O)N[C@@H](CCSC)C(=O)N[C@@H](CCCCNC(=N)N)C(=O)N[C@@H](CC(=O)O)C(=O)N[C@@H](Cc4c[nH]c5ccccc45)C(=O)N[C@@H](CO)C(=O)N[C@@H]([C@@H](C)O)C(=O)N4CCC[C@H]4C(=O)N4C[C@H](O)C[C@H]4C(=O)N[C@@H](Cc4c[nH]c5ccccc45)C(=O)N[C@H](C(N)=O)CSCCC6=O)nn3)C(=O)N3CCC[C@H]3C(=O)N[C@@H](Cc3ccc(O)cc3)C(=O)N2)C(=O)CCSC[C@@H](C(N)=O)NC1=O,Tumor necrosis factor receptor superfamily member 9,"binding, SPR",,,Kd,4.47 nM
O=C(O)[C@H](Cc1ccccc1)NC(=O)C1(c2ccc(-c3ccccc3)cc2)CCN(CCC(F)(F)F)CC1,gag-pol integrase,"enzyme activity, inhibitor, TR-FRET",,,IC50,263000 nM
Cc1c(C2(c3ccc(C(F)(F)F)nc3)CC2)c[nH]c1C(=O)NC(C)c1c[nH]cn1 (stereo not shown),CYP2D6,"enzyme activity, inhibitor","human, liver microsomes",,IC50,320 nM
O=C(O)C(F)(OC(F)(F)C(F)(F)C(F)(F)F)C(F)(F)F (stereo not shown),PPARA,"reporter gene, agonist, luciferase",,,EC50,2100 nM
O=C(Cc1ccccc1)N[C@H](C(=O)O)[C@@H]1N=C(C(=O)O)C(CSC(C(=O)O)c2ccccc2)CS1 (stereo partly shown),"Metallo-beta-lactamase VIM-2 (VIM-2, Escherichia coli, UniProt Q5U7L7)","enzyme activity, inhibitor, absorbance",,,IC50,65600 nM
CC(=O)N[C@@H](CC(C)C)C(=O)N[C@@H](CC(C)C)C(=O)N[C@@H](CC(C)C)C(=O)N[C@@H](CCCN=C(N)N)C(=O)N[C@H](C(=O)N[C@@H](CCCCN)C(=O)N[C@@H](CCCN=C(N)N)C(N)=O)C(C)C,"Neuroendocrine convertase 2 (Homo sapiens, UniProt P16519)","enzyme activity, inhibitor",,,Ki,500 nM
CC(C)C[C@H](NC(=O)[C@H](Cc1ccccc1)NC(=O)[C@H](Cc1ccc(O)cc1)NC(=O)CNC(=O)[C@H](CCCCN)NC(=O)[C@H](CO)NC(=O)[C@H](CCC(N)=O)NC(=O)CNC(=O)[C@@H](NC(=O)[C@H](CO)NC(=O)[C@@H]1CCCN1C(=O)[C@H](CO)NC(=O)[C@H](CCC(N)=O)NC(=O)[C@H](Cc1ccc(O)cc1)NC(=O)[C@H](CCC(=O)O)NC(=O)[C@H](C)NC(=O)[C@H](CCCCN)NC(=O)[C@@H](N)Cc1ccccc1)C(C)C)C(=O)N[C@@H](Cc1ccccc1)C(=O)N[C@@H](CCCNC(=N)N)C(=O)N1CCC[C@H]1C(=O)N[C@@H](CCCNC(=N)N)C(=O)N[C@@H](CC(N)=O)C(N)=O,"Neuromedin-U receptor 2 (NMUR2, Homo sapiens, UniProt Q9GZQ4)","inositol phosphate, agonist, TR-FRET",,,EC50,0.24 nM
O=S(=O)(O)C(F)(F)C(F)(F)C(F)(F)C(F)(F)C(F)(F)C(F)(F)C(F)(F)C(F)(F)F,PPARA,"reporter gene, agonist, luciferase",,,EC50,24000 nM
O=C(O)c1cc[c]([Hg][Cl])cc1,"Beta-lactamase TEM (bla, Escherichia coli, UniProt P62593)","enzyme activity, inhibitor",,,IC50,> 30000 nM
